Inconclusive results are not listed. Active and inactive are the calls of the source.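 The calls were made as follows, unless noted: active = growth inhibition above 25% in both replicates, a cutoff set 3 SD above the mean; inconclusive = above 25% in only one replicate; inactive = the rest.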
Columns and labels:
[1] = S. cerevisiae growth inhibition in permissive medium (OD615), pilot counter-assay for S. cerevisiae lifespan shortening project, permissive growth control (AID 705); conditions: OD615, 24 h, at 10 µM, stronger effect = higher value
In short: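 System: S. cerevisiae with engineered DeaD lifespan system / Measured by: absorbance (optical density) at 615 nm / Read-out: reduction in yeast growth (OD615) / Times: 4 h cell pre-growth, 24 h exposure at 30 °C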

[2] = S. cerevisiae growth inhibition in restrictive medium, OD615, pilot screen, restrictive growth control, yeast lifespan reduction project (AID 706;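 active = growth inhibition above a set limit, 3 SD over mean compound inhibition, in both replicates, cut at about 43% in these data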;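 also: modified DeaD lifespan yeast strain shifted to restrictive glucose medium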); conditions: OD615, 48 h, at 10 µM, stronger effect = higher value
In short: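 System: Engineered S. cerevisiae DeaD strain | Buffer or medium: Glucose-based CSMM-D restrictive medium | Schedule: 4 h pre-incubation, 48 h exposure at 30 °C | Technique: Optical density at 615 nm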

[3] = doxorubicin toxicity protection in MRP-1 cells – H69AR cells, CellTiter-Glo, duplicate, MRP-1 activator project, pilot screen (AID 807;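 active = viability increase at or above a cutoff of the median across tested compounds plus 3 SD, cut at about 8.5% in these data, passing the limit was not always enough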;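 also: compound pretreatment 18-22 h then 72 h combined with doxorubicin; 0% = doxorubicin alone and 100% = vehicle without doxorubicin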); conditions: H69AR viability with doxorubicin, CellTiter-Glo luminescence; at 10 µM; stronger effect = higher value
[4] = viability of PTEN-null HCT116 cells – cell-based, HCT116 clonal line, CellTiter-Glo, pilot screen (AID 824;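 active = viability at or below 27.92% in each of two runs, the all-compound median minus 4 SD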;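 also: 0% = 20 µM Hyamine control and 100% = vehicle cell control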); conditions: HCT116 PTEN-deleted viability, 60 h, at 10 µM, stronger effect = lower value
[5] = RAM pathway blockade in budding yeast – dse1pr::URA3 reporter, 5-FOA selection, pilot screen (AID 869;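 active = inhibition over a set limit, the all-compound mean plus 3 SD, in both replicate runs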;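 also: 0% = DMSO wells with no growth and 100% = 10 µM 1-NA-PP1 with full growth; RAM network block rescues cells from 5-FOA so hits raise OD615 growth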); conditions: S. cerevisiae dse1pr::URA3 5-FOA growth, OD615, 2 d, at 10 µM, stronger effect = higher value
[6] = RAM signaling pathway blockade in yeast – S. cerevisiae, Pdr1DBD-CYC8 efflux-inhibited sensitized strain, primary screen (AID 1298;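 active = RAM network inhibition above 8.4% in each of two replicates, 3 SD over the compound average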;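 also: 0% = DMSO untreated cells without growth and 100% = 10 µM 1-NA-PP1 full growth; higher means more yeast growth rescued from 5-FOA killing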); conditions: S. cerevisiae cbk1-as DSE1-URA3 strain, 5-FOA growth OD615, 2 d; at 50 µM; stronger effect = higher value
[7] = viability of HCT116 without oncogenic beta-catenin – human colon tumor cells, pilot screen (AID 823;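 active = cell viability at or below a set limit in both duplicate runs, the limit being the all-compound median minus 4 SD, cut at about 23% in these data, passing the limit was not always enough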;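 also: 0% = wells killed by 20 µM Hyamine and 100% = untreated DMSO cell wells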); conditions: HCT116 beta-catenin knockout viability, CellTiter-Glo, 60 h; at 10 µM; stronger effect = lower value
[8] = Coupled enzyme confirmation of inhibitors against recombinant Mtb PanC (AID 375; call rule not given here); conditions: coupled enzyme assay
[9] = target: Pantothenate synthetase (Mycobacterium tuberculosis (strain ATCC 25618 / H37Rv)) (UniProt P9WIL5); test: as above; conditions: coupled enzyme assay; at 10 µM, stronger effect = higher value
Sequence of Pantothenate synthetase (Mycobacterium tuberculosis (strain ATCC 25618 / H37Rv)) (P9WIL5 whole entry, looked up): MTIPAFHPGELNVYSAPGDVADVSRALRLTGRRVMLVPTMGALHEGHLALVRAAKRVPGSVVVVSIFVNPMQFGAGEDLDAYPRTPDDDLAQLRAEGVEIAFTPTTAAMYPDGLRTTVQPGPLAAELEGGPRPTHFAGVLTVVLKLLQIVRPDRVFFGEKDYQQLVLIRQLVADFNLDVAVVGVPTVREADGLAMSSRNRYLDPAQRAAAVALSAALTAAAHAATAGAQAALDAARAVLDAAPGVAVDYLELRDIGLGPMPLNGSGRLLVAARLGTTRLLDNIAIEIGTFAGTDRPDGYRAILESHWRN

[10] = measured here: coupling enzymes IC50 repeat trials unless noted

SMILES	growth inhibition [1]	growth inhibition [2]	viability increase [3]	viability [4]	inhibition [5]	RAM network inhibition [6]	viability [7]	IC50 [8, 10]	outcome [9]	IC50 ([8]; measured here: coupling enzymes IC50 repeat trials)	IC50 ([8]; measured here: coupling enzymes counter-screen IC50)
COc1cc2c(cc1OC)C(C(=O)N1CCC3(CC1)OCCO3)C(c1ccccc1F)N(C)C2=O (centres undefined)	-3.76% (inactive)	12% (inactive)	-3.17% (inactive)	84.3% (inactive)	1.23% (inactive)	0.57% (inactive)	–	–	–	–	–
O=C(Cc1ccc(Br)cc1)N1CCN(Cc2ccccc2)CC1	-2.42% (inactive)	-2.88% (inactive)	-1.69% (inactive)	72.7% (inactive)	1.23% (inactive)	5.41% (inactive)	–	–	–	–	–
Cc1ccc2occ(CN3CC4CC(C3)c3cccc(=O)n3C4)c(=O)c2c1 (centres undefined)	-16.2% (inactive)	-17.7% (inactive)	-2.72% (inactive)	90.8% (inactive)	1.96% (inactive)	1.61% (inactive)	98.5% (inactive)	–	–	–	–
O=C(c1ccccc1)c1cn(CC(=O)N2CCCC2)c2ccccc12	-15.1% (inactive)	-16.4% (inactive)	-1.14% (inactive)	92% (inactive)	3.23% (inactive)	4.67% (inactive)	102% (inactive)	–	–	–	–
Cc1nn(C2CCOC(C)(C)C2)c2c1C(c1ccc3c(c1)OCO3)SCC(=O)N2 (centres undefined)	7.63% (inactive)	14.5% (inactive)	-0.34% (inactive)	–	0.985% (inactive)	1.2% (inactive)	97% (inactive)	–	–	–	–
COc1cccc(N2C(=O)CC(=O)NC2=O)c1	-5.82% (inactive)	-6.37% (inactive)	-0.55% (inactive)	108% (inactive)	1.5% (inactive)	1.99% (inactive)	–	–	–	–	–
O=c1cccc2n1CC1CC2CN(C(c2cccc(F)c2)c2sc3ncnn3c2O)C1 (centres undefined)	-2.99% (inactive)	-4.42% (inactive)	-0.98% (inactive)	111% (inactive)	2.02% (inactive)	-0.21% (inactive)	105% (inactive)	–	–	–	–
CCc1sc(C(=O)N2CCC3(CC2)OCCO3)cc1Br	-7.48% (inactive)	-12.2% (inactive)	-2% (inactive)	100% (inactive)	0.935% (inactive)	1.59% (inactive)	–	–	–	–	–
CN1CCN(CCC(C#N)(c2ccccc2)c2ccccc2)CC1	-19.9% (inactive)	-7.5% (inactive)	-2.94% (inactive)	–	1.81% (inactive)	0.63% (inactive)	87% (inactive)	–	–	–	–
COc1cc(C2SCC(=O)Nc3c2c(=O)[nH]n3C2CCCCCC2)cc(OC)c1OC (centres undefined)	-22.7% (inactive)	-4.26% (inactive)	-2.62% (inactive)	–	2.39% (inactive)	2.76% (inactive)	92.6% (inactive)	–	–	–	–
O=c1cccc2n1CC1CC2CN(Cc2ccc3c(c2)OCO3)C1 (centres undefined)	-5.27% (inactive)	2.45% (inactive)	-2.71% (inactive)	94.6% (inactive)	0.6% (inactive)	-0.2% (inactive)	98.1% (inactive)	–	–	–	–
COc1ccc2c(c1)CCc1c(C(=O)Nc3cc(C)n(Cc4ccc(Cl)cc4)n3)noc1-2	–	–	–	–	–	–	–	> 100 µM	inactive	–	–
CC(C)(C)C1CCc2onc(C(=O)Nc3cnn(Cc4ccc(F)cc4)c3)c2C1 (centres undefined)	–	–	–	–	–	–	–	–	–	> 100 µM	> 100 µM
CC1=CC(=C2C(=O)NC(=O)NC2=O)C=C(C(F)(F)F)N1C(C)C	-13.5% (inactive)	-9.69% (inactive)	-1.79% (inactive)	91.3% (inactive)	2.69% (inactive)	0.05% (inactive)	92.5% (inactive)	–	–	–	–
COc1cc(CN2CC3CC(C2)c2cccc(=O)n2C3)cc(OC)c1OC (centres undefined)	-11.8% (inactive)	-4.6% (inactive)	-2.25% (inactive)	109% (inactive)	2.42% (inactive)	0.85% (inactive)	104% (inactive)	–	–	–	–
CC12CCC(=O)C=C1CCC1C2CCC2(C)C(O)CCC12 (centres undefined)	5.38% (inactive)	6.93% (inactive)	-3.17% (inactive)	94% (inactive)	0.475% (inactive)	1.32% (inactive)	89.5% (inactive)	–	–	–	–
COc1ccc(N2C(=O)CC(N3CC=C(c4ccccc4)CC3)C2=O)cc1 (centres undefined)	-17.8% (inactive)	-0.61% (inactive)	1.66% (inactive)	103% (inactive)	0.145% (inactive)	4.45% (inactive)	101% (inactive)	–	–	–	–
Cc1nc2ccc(Cl)cn2c1P(=S)(N1CCOCC1)N1CCOCC1	-10.4% (inactive)	4.46% (inactive)	-2.81% (inactive)	–	0.175% (inactive)	5.03% (inactive)	99.8% (inactive)	–	–	–	–
COC(=O)C(O)(c1ccc(N(C)S(=O)(=O)c2ccccc2)cc1)C(F)(F)F (centres undefined)	-3.52% (inactive)	2.86% (inactive)	1.65% (inactive)	108% (inactive)	1.2% (inactive)	0.9% (inactive)	98.8% (inactive)	–	–	–	–
CN(C(=O)Oc1cccc2cccnc12)c1ccccc1	-2.11% (inactive)	3.21% (inactive)	-0.61% (inactive)	90.1% (inactive)	0.415% (inactive)	2.67% (inactive)	91% (inactive)	–	–	–	–

SMILES	growth inhibition [1]	growth inhibition [2]	viability increase [3]	viability [4]	inhibition [5]	RAM network inhibition [6]	viability [7]	IC50 [8, 10]	outcome [9]	IC50 ([8]; measured here: coupling enzymes IC50 repeat trials)	IC50 ([8]; measured here: coupling enzymes counter-screen IC50)
O=C(CN1CC(c2ccccc2)CC1=O)Nc1cccc(F)c1 (centres undefined)	-10.1% (inactive)	-5.42% (inactive)	-4.37% (inactive)	96.5% (inactive)	1.39% (inactive)	4.67% (inactive)	98.3% (inactive)	–	–	–	–
Cc1c(C(=O)N2CCC3(CC2)OCCO3)oc2ccc(S(=O)(=O)N3CCOCC3)cc12	-9.41% (inactive)	-18.4% (inactive)	-1.67% (inactive)	98.4% (inactive)	1.09% (inactive)	1.19% (inactive)	–	–	–	–	–
COc1ccc(C2C(C(=O)N3CCC4(CC3)OCCO4)CC(=O)N2c2ccc(OC)cc2)cc1 (centres undefined)	-8.58% (inactive)	-2.57% (inactive)	-3.2% (inactive)	103% (inactive)	1% (inactive)	5.09% (inactive)	–	–	–	–	–
Cc1cc(OCC(=O)NC2CCS(=O)(=O)C2)c2c3c(c(=O)oc2c1)CCC3 (centres undefined)	-13.3% (inactive)	-15.4% (inactive)	-5.3% (inactive)	–	1.55% (inactive)	2.75% (inactive)	87.2% (inactive)	–	–	–	–
Nc1ccc(S(=O)(=O)N2CC3CC(C2)c2cccc(=O)n2C3)cc1 (centres undefined)	1.94% (inactive)	1.35% (inactive)	0.35% (inactive)	100% (inactive)	0.13% (inactive)	0.37% (inactive)	101% (inactive)	–	–	–	–
CC12CN3CC(C)(CN(C1)C3c1ccco1)C2=O (centres undefined)	-8.88% (inactive)	-8.04% (inactive)	-0.55% (inactive)	99.6% (inactive)	2.1% (inactive)	2.07% (inactive)	95.6% (inactive)	–	–	–	–
CCOC(=O)c1cncn1C(C)c1ccccc1 (centres undefined)	-15.6% (inactive)	1.2% (inactive)	-2.02% (inactive)	–	0.145% (inactive)	3.01% (inactive)	102% (inactive)	–	–	–	–
Cn1c(O)c(C=Nc2ccc(Cl)cc2)c(=O)n(C)c1=O	-7.12% (inactive)	-0.49% (inactive)	-0.57% (inactive)	93.7% (inactive)	0.685% (inactive)	4.04% (inactive)	96.2% (inactive)	–	–	–	–
CC(CO)(CO)N=Cc1c(O)n(-c2cccc3ccccc23)c(=O)[nH]c1=O	-9.27% (inactive)	-18.2% (inactive)	-1.01% (inactive)	99% (inactive)	0.52% (inactive)	4.06% (inactive)	95.8% (inactive)	–	–	–	–
CCCOc1ccccc1C1SCC(=O)Nc2c1c(=O)[nH]n2C(C)CCC (centres undefined)	-9.65% (inactive)	-5.25% (inactive)	1.02% (inactive)	–	1.6% (inactive)	1.25% (inactive)	94% (inactive)	–	–	–	–
FC(F)(F)/C(=N\P(=S)(N1CCOCC1)N1CCOCC1)N1CCOCC1	6.63% (inactive)	-10.3% (inactive)	-1.97% (inactive)	–	1.79% (inactive)	5.4% (inactive)	94.9% (inactive)	–	–	–	–
COCCOC(=O)C1=C(N)OC(C)=C(C(=O)OC)C12C(=O)Nc1ccccc12 (centres undefined)	-5.22% (inactive)	-5.97% (inactive)	-4.28% (inactive)	93% (inactive)	2.54% (inactive)	3.95% (inactive)	–	–	–	–	–
CC1(C)CC(n2[nH]c(=O)c3c2NC(=O)CSC3c2ccc(F)cc2)CCO1 (centres undefined)	-12.3% (inactive)	-25.8% (inactive)	-2.67% (inactive)	–	-0.28% (inactive)	4.89% (inactive)	95.8% (inactive)	–	–	–	–
CN1CCN(c2ccc(NC(=O)C(C)(C)C)cc2)CC1	-17.9% (inactive)	6% (inactive)	-1.56% (inactive)	–	1.54% (inactive)	5.29% (inactive)	94.8% (inactive)	–	–	–	–
O/N=C/c1c[nH]c2ccccc12	4.87% (inactive)	0.865% (inactive)	-4.62% (inactive)	94.4% (inactive)	2.54% (inactive)	3.59% (inactive)	99.9% (inactive)	–	–	–	–
Cc1ccccc1Cn1cc(NC(=O)c2noc3c2CC(C(C)(C)C)CC3)cn1 (centres undefined)	–	–	–	–	–	–	–	> 100 µM	active	–	–
CCOC(=O)C1SC2(C(F)(F)C(F)F)CC1(O)c1c(c(OC)c3occc3c1OC)O2 (centres undefined)	-4.93% (inactive)	-26.4% (inactive)	-0.89% (inactive)	86.9% (inactive)	1.6% (inactive)	6.2% (inactive)	98.4% (inactive)	–	–	–	–
COc1ccc2[nH]c(C)c(CCN3CCC(=O)C(C)C3C)c2c1 (centres undefined)	-4.37% (inactive)	-10.2% (inactive)	-2.73% (inactive)	93.1% (inactive)	0.27% (inactive)	3.24% (inactive)	87.1% (inactive)	–	–	–	–
CCCCCCn1c(=O)c(C(=O)Nc2ccncc2)c(O)c2ccccc21	93.5% (active)	97.4% (active)	-7.48% (inactive)	–	-0.885% [strain carries analog-sensitive mutant Cbk1 kinase] (inactive)	-1.58% (inactive)	–	–	–	–	–
